From PubChem BioAssay AID602422 (The Scripps Research Institute Molecular Screening Center, 2012)
Where “and” joins values, the source holds several entries; their conditions need not be identical. Identical values can stand only once. Calls of active or inactive are those of the source.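 The calls were made as follows: active = remaining nuclease activity at or below 52% of the solvent-only control at any tested dose; inactive = above 52% at every tested dose.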

System: ATP-dependent helicase/nuclease AddAB (Helicobacter pylori 26695)
Assay: AddAB nuclease inhibitors, single dose, late-stage follow-up, biochemical, radioactivity, purified enzyme, 100 µM, powder samples (AID 602422)
Details: [3H]-dsDNA TCA-soluble nuclease assay, at 100 µM, active compounds read low
How it was run: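 Compound dosing: nominal 100 µM, 5% DMSO. Test system: purified AddAB. Benchmarks: DMSO control, no-enzyme background. Schedule: 20 min reaction, 37 °C. Measured by: scintillation counting, TCA-soluble counts. Medium: Tris-HCl pH 8.5, MgCl2, ATP. Reagent: tritiated phage T7 dsDNA substrate at 6 µM nucleotides (2 µg/mL).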

Row | Compound | remaining nuclease activity
1 | N#Cc1c(NC(=O)c2ccccc2C(=O)O)sc2c1CCCC2 | 55% (inactive)
2 | CC1CCc2c(sc(NC(=O)c3ccc([N+](=O)[O-])o3)c2C#N)C1 (stereo not drawn) | 89% (inactive)
3 | C=CCNC(=S)N1CCN(c2ncc3c(=O)c(C(=O)O)cn(CC)c3n2)CC1 | 93% (inactive)
4 | N#Cc1c(NC(=O)C2CC=CCC2C(=O)O)sc2c1CCC2 (stereo not drawn) | 92% (inactive)
5 | CCn1cc(C(=O)O)c(=O)c2cnc(N3CCN(C(=S)NC(=O)c4ccco4)CC3)nc21 | 89% (inactive)
6 | CC1CCc2c(sc(NC(=O)c3ccc([N+](=O)[O-])o3)c2N)C1 (stereo not drawn) | 128% (inactive)
7 | CCn1cc(C(=O)O)c(=O)c2cnc(N3CCN(C(=S)Nc4ccc(F)cc4)CC3)nc21 | 43%
8 | CCn1cc(C(=O)O)c(=O)c2cnc(N3CCN(C(=S)Nc4cccc(C(F)(F)F)c4)CC3)nc21 | 8%
9 | CC1(C)Cc2c(sc(NC(=O)c3ccco3)c2C#N)CO1 | 69% (inactive)
10 | CCn1cc(C(=O)O)c(=O)c2cnc(N3CCN(C(=S)Nc4ccccc4C)CC3)nc21 | 81% (inactive)
11 | CCn1cc(C(=O)O)c(=O)c2cnc(N3CCN(C(=S)NC(C)c4ccccc4)CC3)nc21 (stereo not drawn) | 13%
12 | N#Cc1c(NC(=O)c2ccco2)sc2c1CCC2 | 41%
13 | Cc1sc(NC(=O)c2ccc(Br)o2)c(C#N)c1C | 40%
14 | N#Cc1c(NC(=O)c2cnccn2)sc2c1CCCCCC2 | 70% (inactive)
15 | CCn1cc(C(=O)O)c(=O)c2cnc(N3CCN(C(=S)Nc4ccccc4Cl)CC3)nc21 | 74% (inactive)
16 | CCn1cc(C(=O)O)c(=O)c2cnc(N3CCN(C(=S)Nc4ccc5c(c4)OCCO5)CC3)nc21 | 62% (inactive)
17 | COC(=O)c1c(-c2ccccc2)csc1NC(=O)c1cnccn1 | 31%

Row | Compound | remaining nuclease activity
18 | CCn1cc(C(=O)O)c(=O)c2cnc(N3CCN(C(=S)NC)CC3)nc21 | 101% (inactive)
19 | COC(=O)c1c(NC(=O)c2cnccn2)sc2c1CCCC2 | 93% (inactive)
20 | CCn1cc(C(=O)O)c(=O)c2cnc(N3CCN(C(=S)NC(=O)c4ccccc4Cl)CC3)nc21 | 93% (inactive)
21 | CNC(=O)c1c(NC(=O)c2nc(SCc3ccccc3)ncc2Cl)sc2c1CCCC2 | 21%
22 | CCn1cc(C(=O)O)c(=O)c2cnc(N3CCN(C(=S)NC(=O)c4cccc(C)c4)CC3)nc21 | 95% (inactive)
23 | CCC(C)(C)C1CCc2c(sc(NC(=O)c3cnccn3)c2C#N)C1 (stereo not drawn) | 103% (inactive)
24 | CC1CCc2c(sc(NC(=O)c3cnccn3)c2C#N)C1 (stereo not drawn) | 91% (inactive)
25 | CCn1cc(C(=O)O)c(=O)c2cnc(N3CCN(C(=S)NCc4ccccc4)CC3)nc21 | 55% (inactive)
26 | CSc1ncc(Cl)c(C(=O)Nc2sc3c(c2C(=O)NC2CCS(=O)(=O)C2)CCC(C)C3)n1 (stereo not drawn) | 77% (inactive)
27 | CCn1cc(C(=O)O)c(=O)c2cc(F)c(N3CCN(C(=S)Nc4cccc(C(F)(F)F)c4)CC3)cc21 | 9%
28 | N#Cc1c(NC(=O)c2ccc(-c3ccccc3[N+](=O)[O-])o2)sc2c1CCCC2 | 73% (inactive)
29 | Cc1ccc(C(=O)Nc2sc3c(c2C#N)CCC3)o1 | 98% (inactive)
30 | CCn1cc(C(=O)O)c(=O)c2cnc(N3CCN(C(=S)Nc4ccccc4F)CC3)nc21 | 74% (inactive)
31 | CCn1cc(C(=O)O)c(=O)c2cc(F)c(N3CCN(C(=S)Nc4ccccc4C(F)(F)F)CC3)cc21 | 51%
32 | N#Cc1c(NC(=O)c2cc(-c3ccccc3)on2)sc2c1CCCC2 | 42%
33 | N#Cc1c(NC(=O)c2ccc([N+](=O)[O-])o2)sc2c1CCCC2 | 92% (inactive)
34 | CCn1cc(C(=O)O)c(=O)c2cnc(N3CCNCC3)nc21 | 103% (inactive)

Second part, the compound after the results:

Row | remaining nuclease activity | Compound
35 | 68% (inactive) | CCn1cc(C(=O)O)c(=O)c2cnc(N3CCN(C(=S)Nc4ccccc4OC)CC3)nc21
36 | 90% (inactive) | CCn1cc(C(=O)O)c(=O)c2cnc(N3CCN(C(=S)Nc4ccccc4C(F)(F)F)CC3)nc21
37 | 87% (inactive) | NC(=O)c1c(NC(=O)c2cnccn2)sc2c1CCCC2
38 | 101% (inactive) | CCn1cc(C(=O)O)c(=O)c2cnc(N3CCN(C(=S)NC(=O)c4cccnc4)CC3)nc21
39 | 72% (inactive) | Cc1ccc(C(=O)Nc2sc3c(c2C#N)CCCCC3)o1
40 | 46% | CCn1cc(C(=O)O)c(=O)c2cnc(N3CCN(C(=S)Nc4ccc5c(c4)OCO5)CC3)nc21
41 | 65% (inactive) | N#Cc1c(NC(=O)c2cccc(F)c2)sc2c1CCCC2
42 | 116% (inactive) | Nc1c(NC(=O)c2ccc([N+](=O)[O-])o2)sc2c1CCCC2
43 | 92% (inactive) | CCn1cc(C(=O)O)c(=O)c2cnc(N3CCN(C(=O)Nc4ccccc4)CC3)nc21
44 | 83% (inactive) | CCn1cc(C(=O)O)c(=O)c2cnc(N3CCN(C(=S)Nc4ccccc4)CC3)nc21
45 | 100% (inactive) | CSc1ncc(Cl)c(C(=O)Nc2sc3c(c2C#N)CCC(C)C3)n1 (stereo not drawn)
46 | 6% | CCn1cc(C(=O)O)c(=O)c2cnc(N3CCN(C(=S)NC4CC5CCC4C5)CC3)nc21 (stereo not drawn)
47 | 92% (inactive) | CC1CCc2c(sc(NC(=O)c3cccs3)c2C#N)C1 (stereo not drawn)
48 | 111% (inactive) | N#Cc1c(NC(=O)c2ccccc2)sc2c1CCC2
49 | 71% (inactive) | Cn1nccc1C(=O)Nc1sc2c(c1C#N)CCCC2
50 | 10% and 36% | N#Cc1c(NC(=O)c2cnccn2)sc2c1CCCC2
51 | 88% (inactive) | COC(=O)c1c(-c2cccc(C)c2)csc1NC(=O)c1cnccn1
52 | 19% | CCn1cc(C(=O)O)c(=O)c2cnc(N3CCN(C(=S)Nc4ccc(Cl)cc4)CC3)nc21
53 | 33% | Cc1sc(NC(=O)c2cnccn2)c(C(=O)OC(C)C)c1-c1ccccc1
